# Experiments:
# human wt-CFTR [1] = molecular target: T1, human wt-CFTR (Homo sapiens, UniProt P13569); format: cell-based
# rat colonic mucosa = assay: Short-circuit current assay on rat colonic mucosa; details: rat distal colonic mucosa
# human wt-CFTR [2] = molecular target: T1, human wt-CFTR; assay: Fluorescence assay of CFTR channel function; format: cell-based; details: FRT cells expressing wild-type CFTR, in the presence of 0.1 μmol/L forskolin
# ΔF508-CFTR [3] = assay: Potentiation of ΔF508-CFTR; format: cell-based; details: ΔF508-CFTR versus wt-CFTR
# ΔF508-CFTR [4] = details: read-out: affinity in potentiating ΔF508-CFTR; ref Xu et al., 2008; cited from earlier work
# [5] = test system: mouse tracheal submucosal glands; assay: Measurement of individual submucosal gland fluid secretion in mouse trachea; details: 10 μmol/L osthole in serosal bathing solution
# Method in brief: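 Cranial segment of freshly excised mouse trachea mounted on a sponge, soaked in Krebs–Henseleit solution, mucosal side up in a humidified 5% CO2/95% air chamber at 37°C. Mucosa cleared with saline, nitrogen-dried, then covered with saline-saturated oil. Some tissues pre-incubated 30 min with 20 μmol/L CFTRinh-172. Gland droplets imaged by reflected-light microscopy after stimulation; secretion rate computed from droplet diameter assuming hemispherical shape.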
# T1 sequence (P13569 whole entry): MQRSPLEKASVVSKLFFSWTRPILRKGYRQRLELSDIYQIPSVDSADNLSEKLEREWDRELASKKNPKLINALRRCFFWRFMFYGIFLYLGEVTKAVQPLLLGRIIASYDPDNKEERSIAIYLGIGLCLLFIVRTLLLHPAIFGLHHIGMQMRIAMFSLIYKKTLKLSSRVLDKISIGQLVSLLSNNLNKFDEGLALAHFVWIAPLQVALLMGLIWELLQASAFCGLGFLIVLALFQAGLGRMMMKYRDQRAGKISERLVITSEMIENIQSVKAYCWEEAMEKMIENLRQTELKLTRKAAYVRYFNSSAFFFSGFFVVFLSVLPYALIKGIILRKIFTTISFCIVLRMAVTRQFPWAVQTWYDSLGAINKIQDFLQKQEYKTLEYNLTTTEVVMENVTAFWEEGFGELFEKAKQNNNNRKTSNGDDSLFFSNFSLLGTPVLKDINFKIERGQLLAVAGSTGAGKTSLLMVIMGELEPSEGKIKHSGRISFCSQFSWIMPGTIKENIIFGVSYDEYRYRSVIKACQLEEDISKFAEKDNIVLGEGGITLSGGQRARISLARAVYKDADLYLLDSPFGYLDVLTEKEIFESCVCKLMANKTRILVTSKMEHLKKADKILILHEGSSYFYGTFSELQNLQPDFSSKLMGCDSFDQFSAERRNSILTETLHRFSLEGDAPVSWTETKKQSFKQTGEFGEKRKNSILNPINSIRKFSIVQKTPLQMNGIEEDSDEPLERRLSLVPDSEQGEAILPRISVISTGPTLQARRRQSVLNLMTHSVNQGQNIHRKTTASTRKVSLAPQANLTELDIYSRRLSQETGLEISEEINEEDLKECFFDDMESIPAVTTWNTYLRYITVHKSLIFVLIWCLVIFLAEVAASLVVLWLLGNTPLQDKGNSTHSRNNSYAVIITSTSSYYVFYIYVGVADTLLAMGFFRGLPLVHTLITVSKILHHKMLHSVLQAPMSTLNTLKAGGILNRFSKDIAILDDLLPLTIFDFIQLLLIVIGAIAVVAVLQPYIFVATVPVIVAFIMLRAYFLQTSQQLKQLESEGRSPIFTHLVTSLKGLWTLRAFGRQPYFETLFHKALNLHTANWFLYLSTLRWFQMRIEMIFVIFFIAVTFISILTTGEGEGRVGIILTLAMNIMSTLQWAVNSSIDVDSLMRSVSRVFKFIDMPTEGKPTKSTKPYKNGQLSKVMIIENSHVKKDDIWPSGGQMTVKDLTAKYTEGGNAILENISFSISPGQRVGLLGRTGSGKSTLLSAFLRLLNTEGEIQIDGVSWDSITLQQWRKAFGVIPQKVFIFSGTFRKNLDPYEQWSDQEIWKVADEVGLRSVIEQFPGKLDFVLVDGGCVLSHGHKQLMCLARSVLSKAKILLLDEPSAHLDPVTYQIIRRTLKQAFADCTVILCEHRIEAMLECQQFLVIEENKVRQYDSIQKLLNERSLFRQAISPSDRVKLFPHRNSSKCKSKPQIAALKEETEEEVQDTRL
compound,measurement,setting,value
"O=C(O)c1ccc(/C=C2\SC(=S)N(c3cccc(C(F)(F)F)c3)C2=O)cc1 [CFTRinh-172, reference compound]",block of coumarin-stimulated Cl− current,human wt-CFTR [1]; CFTRinh-172 at 20 μmol/L,completely blocked the activations
same,effect on osthole-stimulated chloride secretion,rat colonic mucosa,completely abolished the osthole-stimulated chloride secretion
CC(C)=CCOc1c2occc2cc2ccc(=O)oc12 [imperatorin],stimulation of wt-CFTR-mediated I− influx,human wt-CFTR [2],stimulated wt-CFTR-mediated I^− influx in a concentration-dependent way
O=c1ccc2ccc3occc3c2o1 [isopsoralen],stimulation of wt-CFTR-mediated I− influx,human wt-CFTR [2],stimulated wt-CFTR-mediated I^− influx in a concentration-dependent way
COc1ccc2ccc(=O)oc2c1CC=C(C)C [osthole],Kd,human wt-CFTR [1],< 0.05 µM
same,affinity in potentiating ΔF508-CFTR lower than in activating wt-CFTR,ΔF508-CFTR [3],> 200 fold
same,Kd,ΔF508-CFTR [4],~10 µM
same,increase of fluid secretion rate compared to the saline control,[5],3.34 fold
same,stimulation of wt-CFTR-mediated I− influx,human wt-CFTR [2],stimulated wt-CFTR-mediated I^− influx in a concentration-dependent way
COc1cc2ccc(=O)oc2cc1OC [scoparone],stimulation of wt-CFTR-mediated I− influx,human wt-CFTR [2],stimulated wt-CFTR-mediated I^− influx in a concentration-dependent way
